Experimental data of several laboratories.
Compare with care: the assays were run in different laboratories.
Target: Serine/threonine-protein kinase Nek1 (NEK1, Homo sapiens, UniProt Q96PY6)
One construct used (Q96PY6 1-1258): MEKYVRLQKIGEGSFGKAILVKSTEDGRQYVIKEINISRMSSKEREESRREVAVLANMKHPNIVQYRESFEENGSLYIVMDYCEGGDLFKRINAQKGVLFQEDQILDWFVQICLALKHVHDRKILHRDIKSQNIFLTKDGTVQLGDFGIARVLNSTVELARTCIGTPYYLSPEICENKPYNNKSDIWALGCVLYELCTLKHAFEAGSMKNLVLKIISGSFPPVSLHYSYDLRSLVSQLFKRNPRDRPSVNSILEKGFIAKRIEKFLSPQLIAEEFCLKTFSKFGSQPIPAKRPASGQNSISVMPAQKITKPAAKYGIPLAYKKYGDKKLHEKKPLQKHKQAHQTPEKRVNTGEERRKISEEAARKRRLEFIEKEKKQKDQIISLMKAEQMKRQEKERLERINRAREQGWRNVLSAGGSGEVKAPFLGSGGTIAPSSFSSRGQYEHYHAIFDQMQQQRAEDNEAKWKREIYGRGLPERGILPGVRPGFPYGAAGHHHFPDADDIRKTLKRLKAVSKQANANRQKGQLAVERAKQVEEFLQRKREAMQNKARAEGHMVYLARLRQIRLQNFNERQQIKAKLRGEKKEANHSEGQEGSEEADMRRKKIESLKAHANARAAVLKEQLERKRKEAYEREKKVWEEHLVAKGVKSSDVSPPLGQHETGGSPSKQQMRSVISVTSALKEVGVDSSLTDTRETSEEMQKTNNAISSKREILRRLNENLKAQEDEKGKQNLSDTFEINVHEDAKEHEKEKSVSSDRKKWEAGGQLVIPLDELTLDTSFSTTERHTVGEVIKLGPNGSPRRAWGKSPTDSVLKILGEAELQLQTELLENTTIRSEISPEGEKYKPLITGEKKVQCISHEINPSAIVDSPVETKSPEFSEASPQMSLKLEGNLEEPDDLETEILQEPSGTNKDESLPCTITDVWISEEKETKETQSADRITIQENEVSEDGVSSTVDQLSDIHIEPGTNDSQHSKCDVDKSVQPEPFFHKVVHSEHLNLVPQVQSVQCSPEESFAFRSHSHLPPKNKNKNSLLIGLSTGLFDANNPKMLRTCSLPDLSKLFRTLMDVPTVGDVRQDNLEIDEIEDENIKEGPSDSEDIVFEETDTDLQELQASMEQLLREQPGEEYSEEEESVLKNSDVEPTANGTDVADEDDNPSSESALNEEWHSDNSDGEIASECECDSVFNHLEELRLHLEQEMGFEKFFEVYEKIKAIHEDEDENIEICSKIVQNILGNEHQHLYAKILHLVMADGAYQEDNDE

Structure (SMILES) | read-out | action | technique | cells | concentration | endpoint | result
CNc1cc(Oc2cc(C(=O)Nc3cc(N4CCN(C)CC4)cc(C(F)(F)F)c3)ccc2C)ncn1 | target engagement in cells | inhibitor | chemoproteomics | Huh-7 | 1 µM | inhibition | -12.5%
C[S+]([O-])c1ccc(-c2nc(-c3ccncc3)c(-c3ccc(F)cc3)[nH]2)cc1 (stereo not shown) | cell-free assay |  |  |  | 0.5 µM | remaining signal | 94.7%
CS(=O)(=O)c1cc(C2(NC(=O)c3cncc4c3cnn4-c3ccc(F)cc3)CC2)ccn1 | cell-free assay |  | competition with immobilised ligand |  | 1 µM | remaining binding | 45%
Cc1ccc(C(=O)Nc2ccc(CN3CCN(C)CC3)c(C(F)(F)F)c2)cc1C#Cc1cnc2cccnn12 | enzyme activity | inhibitor |  |  | 23.5 nM | remaining activity | 98%
CC(C)(O)[C@H]1CC[C@H](Nc2ccc3ncc(-c4cccc(C(F)(F)F)c4)n3n2)CC1 | enzyme activity | inhibitor |  |  | 1 µM | remaining activity | 48.3%
Cc1sc(C(=O)NC2COC2)cc1-n1cc(NC(=O)Nc2c(F)cccc2Cl)cn1 | enzyme activity | inhibitor |  |  | 10 µM | remaining activity | 90.4%
Nc1ncnc2occ(-c3ccc(NC(=O)Nc4cc(C(F)(F)F)ccc4F)cc3)c12 | cell-free assay | inhibitor |  |  | 20 µM | remaining signal | 22%
COc1cc2ncnc(Nc3ccc(Oc4ccccc4)cc3C)c2cc1OC | enzyme activity | inhibitor |  |  | 1 µM | inhibition | -2%
CCN1CCN(Cc2ccc(NC(=O)c3ccc(C)c(/C=C/c4cnc5[nH]ccc5c4OC)c3)cc2C(F)(F)F)CC1 | target engagement in cells | inhibitor | chemoproteomics | A-375 | 5 µM | inhibition | -11.6%
CCCCNc1ncc2c(-c3ccc(F)cc3)nn(C[C@H]3CC[C@H](N)CC3)c2n1 | target engagement in cells | inhibitor | chemoproteomics |  | 20 mM | inhibition | -3.7%
CCOCCn1cc(C(=O)Nc2ccc(-n3nc(-c4cccnc4)cc3C(F)(F)F)cn2)ccc1=O | cell-free assay |  | competition with immobilised ligand |  | 1 µM | remaining binding | 100%
CC/C(=N\NC(=O)NCc1cccc(O)c1)c1ccc(O)c(C)c1O | enzyme activity | inhibitor |  |  | 0.1 µM | inhibition | -6%
c1ccc(CNc2nc(N3CCOc4ccccc43)nc3c2CCCC3)cc1 | target engagement in cells | inhibitor | chemoproteomics |  | 20 mM | inhibition | -7.6%
CC(C)(C)c1nc(-c2cccc(NS(=O)(=O)c3c(F)cccc3F)c2F)c(-c2ccnc(N)n2)s1 | enzyme activity | inhibitor | radiometric |  | 1 µM | remaining activity | 63%
C[C@H](c1ccc(F)cc1)N(Cc1cccc(C(=O)O)c1)C(=O)c1cnc2ccccc2c1 | cell-free assay |  | competition with immobilised ligand |  | 1 µM | remaining binding | 100%
COc1ccc(COc2ccc(Cc3cnc(N)nc3N)cc2OC)cc1 | cell-free assay |  |  |  | 0.5 µM | remaining signal | 95.6%
CNC(=O)c1ccc(Nc2ncc(C(F)(F)F)c(NCc3nccnc3N(C)S(C)(=O)=O)n2)cc1 | cell-free assay |  | competition with immobilised ligand |  | 0.1 µM | remaining binding | 75%
O=C1NC(=O)c2cc(Nc3ccc(F)cc3)c(Nc3ccc(F)cc3)cc21 | cell-free assay |  |  |  | 0.5 µM | remaining signal | 88%
O=C(Nc1cnc(Oc2ccc(F)cc2)nc1)N1CCc2ncccc2[C@@H]1c1ccc(F)cc1 | cell-free assay |  | competition with immobilised ligand |  | 1 µM | remaining binding | 84%
Cn1cnc(Br)c1C1=CN(c2ncnc3[nH]cnc23)CCS1 | enzyme activity | inhibitor | radiometric |  | 2 µM | inhibition | 96.5%
CC(=O)N1CCC(c2ccc(C(=O)NC3=NCCN3)cc2C(F)(F)F)CC1 | cell-free assay |  | competition with immobilised ligand |  | 1 µM | remaining binding | 100%
COc1cc(Cl)c(C(=O)N[C@@H](CN[C@H]2CC[C@@H](N)CC2)Cc2ccc(C#N)cc2)cc1-c1ccc(CN[C@H](C)c2ccc(C)cc2)o1 | enzyme activity | inhibitor |  |  | 1 µM | remaining activity | 93%
